The test system of data set [1] is Camelpox virus. Briefly: Antiviral activity against Camelpox virus CML1 infected in human PHK assessed as inhibition of virus-induced cytopathic effect after 6 days by Giemsa staining. In kind it is functional, organism-based. Conditions: CML1, 144 h. On the technique in general: Cytopathic effects are the visible damage that an infection or toxin causes in cultured cells.

Data set [2] has as its system Camelpox virus. Briefly: Antiviral activity against Camelpox virus CML1 infected in HEL299 cells assessed as inhibition of virus-induced cytopathic effect after 6 days by Giemsa staining. In kind it is functional, organism-based. As to conditions: CML1, HEL 299, 144 h.
Data set [3] can be described thus: Selectivity index, ratio of CC50 for HEL299 cells to EC50 for Camelpox virus CML1 infected in HEL299 cells. It counts as toxicity, cell-based, HEL 299. As to conditions: human, HEL299 cells; read-out: Ratio CC50/IC50.
In data set [4] the test system is Camelpox virus. In words: Antiviral activity against Camelpox virus CML14 infected in HEL299 cells assessed as inhibition of virus-induced cytopathic effect after 6 days by Giemsa staining. In kind it is functional, organism-based. Conditions: CML14, HEL 299, 144 h.
The nature of data set [5]: Cytotoxicity against HEL299 cells after 4 days by Z1 Coulter counting analysis. In kind it is cell-based, HEL 299. As to conditions: human, HEL299 cells. Summed up: (§1)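 Cell growth inhibition: HEL cells were seeded at 3.5 × 10³ per well and PHKs at 5 × 10³ per well. Serial dilutions were added in duplicate after 1 day (HEL) or 3 days (PHK). After 4 days with compound, cells were trypsinized and counted with a Coulter counter (8 μm lower limit). CC50 is the concentration reducing growth by 50%, mean ± SD of at least two experiments.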

A short description of data set [6]: Selectivity index, ratio of CC50 for human PHK to EC50 for Camelpox virus CML14 infected in human PHK.
Data set [7] relates to Camelpox virus. Briefly: Antiviral activity against Camelpox virus CML14 infected in human PHK assessed as inhibition of virus-induced cytopathic effect after 6 days by Giemsa staining. In kind it is functional, organism-based. Conditions: CML14, 144 h.
Data set [8] is described as follows: Selectivity index, ratio of CC50 for human PHK to EC50 for Camelpox virus CML1 infected in human PHK.
Data set [9] is described as follows: Cytotoxicity against human PHK after 4 days by Z1 Coulter counting analysis. Conditions: PHK cells. The method, boiled down: as §1
Data set [10] is described as follows: Selectivity index, ratio of CC50 for HEL299 cells to EC50 for Camelpox virus CML14 infected in HEL299 cells. In kind it is toxicity, cell-based, HEL 299. As to conditions: human, HEL299 cells; read-out: Ratio CC50/IC50.

Results on 16 compounds are retold here after ChEMBL document CHEMBL1137668, “Activities of several classes of acyclic nucleoside phosphonates against camelpox virus replication in different cell culture models” (Antimicrob Agents Chemother, 2007).

Bounds are passed on as bounds.

`Nc1nc(NCCC(=O)O)c2ncn(CCOCP(=O)(O)O)c2n1`: the EC50 in the data set on Camelpox virus [1], with Camelpox virus [2], in the data set on Camelpox virus [4] and in the data set on Camelpox virus [7] was above 139 µM each time. Also, the selectivity ratio in data set [3] and in [10] was below 2 throughout. Moreover, the CC50 at 96 h in [5] was found to be 294 µM; in data set [9], 258 µM. In addition, the “Ratio CC50/IC50” value in [6] and in data set [8] was below 2 each time.
Turning to `Nc1nc(NC(CC(=O)O)C(=O)O)c2ncn(CCOCP(=O)(O)O)c2n1` (racemic), the EC50 with Camelpox virus [1] is above 124 µM; in the data set with Camelpox virus [2] it was 48.3 µM; in the data set on Camelpox virus [4], 46 µM; in the data set on Camelpox virus [7], above 124 µM. Moreover, the selectivity ratio in [3] and in data set [10] was 0.4 each time. Also, the CC50 at 96 h in data set [5] is 20 µM; in data set [9], 16 µM. Further, the “Ratio CC50/IC50” value in data set [6] and in data set [8] was below 0.1 throughout.
For `Nc1cc(OCCOCP(=O)(O)O)nc(N)n1`, the EC50 was 49.2 µM with Camelpox virus [1], above 189 µM in the data set with Camelpox virus [2], above 189 µM with Camelpox virus [4] and 53.7 µM in the data set on Camelpox virus [7]. In addition, the selectivity ratio in [3] and in [10] was below 0.3 each time. In addition, the CC50 at 96 h in data set [5] is 66 µM; in [9] it was 4 µM. In addition, the “Ratio CC50/IC50” value in data set [6] and in data set [8] was 0.1 throughout.
In the case of `C[C@H](O)[C@H](Nc1nc(N)nc2c1ncn2CCOCP(=O)(O)O)C(=O)O`, the EC50 is above 128 µM with Camelpox virus [1], 63 µM with Camelpox virus [2], 71.6 µM in the data set on Camelpox virus [4] and above 128 µM in the data set with Camelpox virus [7]. Further, the selectivity ratio in data set [3] and in data set [10] was 1 in each case. In addition, the CC50 at 96 h in [5] was 56 µM; in data set [9] it was above 16 µM. The “Ratio CC50/IC50” value in data set [6] and in [8] was below 0.1 each time.
For the compound `Nc1nc(NCCCC(=O)O)c2ncn(CCOCP(=O)(O)O)c2n1`, the EC50 with Camelpox virus [1], in the data set with Camelpox virus [2], with Camelpox virus [4] and in the data set on Camelpox virus [7] was above 134 µM each time. Also, the selectivity ratio in data set [3] and in data set [10] was below 2 throughout. Moreover, the CC50 at 96 h in data set [5] was 282 µM; in data set [9], above 134 µM. The “Ratio CC50/IC50” value in data set [6] and in [8] was 1 in each case.
For the compound `CC(O)C(Nc1nc(N)nc2c1ncn2CCOCP(=O)(O)O)C(=O)O` (racemic), the EC50 is 47.7 µM in the data set on Camelpox virus [1], 44.1 µM with Camelpox virus [2], 29 µM in the data set on Camelpox virus [4] and 71.5 µM with Camelpox virus [7]. Further, the selectivity ratio in data set [3] is 0.2; in [10] it was 0.3. Also, the values for the CC50 at 96 h in data set [5] and in data set [9] were 9 µM and 2 µM, respectively. The entries for the “Ratio CC50/IC50” value in data set [6] and in data set [8] were 0.03 and 0.04, respectively.
With `Nc1nc(NCCOCP(=O)(O)O)c2ncn(CCOCP(=O)(O)O)c2n1`, the EC50 with Camelpox virus [1], with Camelpox virus [2], with Camelpox virus [4] and with Camelpox virus [7] was above 118 µM in each case.
Regarding `Nc1nc(N)c2ncn(CCOCP(=O)(O)O)c2n1` [PMEDAP], the EC50 is 93 µM in the data set with Camelpox virus [1], above 173 µM with Camelpox virus [2], above 173 µM in the data set on Camelpox virus [4] and 63.7 µM in the data set on Camelpox virus [7]. Also, the selectivity ratio in data set [3] and in data set [10] was below 1 in each case. The CC50 at 96 h in [5] worked out at 100 µM; in data set [9], 8 µM. For the same compound, the “Ratio CC50/IC50” value in [6] and in data set [8] was 0.1 each time.
Consider `Nc1nc(NCCS(=O)(=O)O)c2ncn(CCOCP(=O)(O)O)c2n1`, for which the EC50 in the data set on Camelpox virus [1], in the data set with Camelpox virus [2], in the data set with Camelpox virus [4] and with Camelpox virus [7] was above 126 µM in each case. The selectivity ratio in [3] and in data set [10] was below 2 each time. The CC50 at 96 h in data set [5] is 258 µM; in data set [9], 102 µM. Also, the “Ratio CC50/IC50” value in data set [6] and in [8] was below 1 in each case.
Take `CC(C)CC(Nc1nc(N)nc2c1ncn2CCOCP(=O)(O)O)C(=O)O` (racemic): the EC50 in the data set on Camelpox virus [1] amounted to 77.8 µM; in the data set with Camelpox virus [2] it was 53 µM; in the data set on Camelpox virus [4] it was 44.3 µM; with Camelpox virus [7] it was 87.4 µM. The selectivity ratio in data set [3] came to 0.2; in data set [10], 0.3. Moreover, the CC50 at 96 h is 12 µM in [5] and 8 µM in data set [9]. Also, the “Ratio CC50/IC50” value in [6] and in [8] was 0.1 in each case.
`Nc1nc(N(CC(=O)O)CC(=O)O)c2ncn(CCOCP(=O)(O)O)c2n1`: the concentration giving a half-maximal response (EC50) in the data set with Camelpox virus [1], with Camelpox virus [2], with Camelpox virus [4] and with Camelpox virus [7] was above 124 µM each time. Moreover, in data set [3], the selectivity ratio was determined as 1. Also, the CC50 at 96 h in data set [5] and in data set [9] was above 124 µM each time. In addition, the “Ratio CC50/IC50” value in [6] and in [8] was 1 throughout.
For `Nc1nc(Cl)c2ncn(CCOCP(=O)(O)O)c2n1`, the EC50 in the data set on Camelpox virus [1] came to 7.9 µM; with Camelpox virus [2], 6.9 µM; with Camelpox virus [4], 9.3 µM; with Camelpox virus [7], 15.9 µM. Further, the selectivity ratio in data set [3] and in [10] was 1 in each case. Also, the CC50 at 96 h is 8 µM in data set [5] and 1 µM in data set [9]. For the same compound, the “Ratio CC50/IC50” value turned out to be 0.1 in data set [6] and 0.2 in data set [8].
With `Nc1nc(NCS(=O)(=O)O)c2ncn(CCOCP(=O)(O)O)c2n1`, the EC50 with Camelpox virus [1] turned out to be 3.7 µM; in the data set on Camelpox virus [2], 1.9 µM; in the data set with Camelpox virus [4], 1.9 µM; in the data set on Camelpox virus [7] it was 4.9 µM. In addition, the selectivity ratio in data set [3] and in data set [10] was 1 in each case. The CC50 at 96 h in data set [5] was 2 µM; in [9], 0.1 µM. Moreover, the “Ratio CC50/IC50” value in data set [6] and in data set [8] was 0.03 throughout.
Take `Nc1nc(N)c(Br)c(OCCOCP(=O)(O)O)n1`: the EC50 with Camelpox virus [1], with Camelpox virus [2], in the data set with Camelpox virus [4] and in the data set with Camelpox virus [7] was above 156 µM each time. Further, the selectivity ratio in data set [3] and in data set [10] was below 0.3 each time. In [5], this compound came in with a CC50 at 96 h of 52 µM.
With `Cc1nc(N)nc2c1ncn2CCOCP(=O)(O)O`, the EC50 in the data set on Camelpox virus [1], with Camelpox virus [2], in the data set on Camelpox virus [4] and in the data set with Camelpox virus [7] was above 174 µM throughout. Moreover, in data set [3], the selectivity ratio amounted to 1. Further, the 50% cytotoxic concentration (CC50) at 96 h in [5] was above 174 µM; in data set [9], above 70 µM. Further, the “Ratio CC50/IC50” value in data set [6] and in data set [8] was 0.4 in each case.
`C[C@@H](Cn1cnc2c(N)ncnc21)OCP(=O)(O)O`: the EC50 in the data set with Camelpox virus [1], in the data set with Camelpox virus [2], in the data set on Camelpox virus [4] and with Camelpox virus [7] was above 176 µM throughout. Besides, the selectivity ratio in [3] came to 1. Moreover, the CC50 at 96 h in [5] and in data set [9] was above 176 µM throughout. Besides, the “Ratio CC50/IC50” value in [6] and in [8] was 1 in each case.

In general, EC50 refers to the midpoint of the concentration-response curve. The term CC50 denotes the concentration giving 50% cytotoxicity. A higher CC50 goes with lower toxicity to the cells.
